Measured values published in ChEMBL document CHEMBL1158989, “Synthesis and evaluation of hydroxylated flavones and related compounds as potential inhibitors of the protein-tyrosine kinase p56lck” (J Nat Prod, 1991).
In brackets after ≈: the same amount, converted by molar mass.

Test: Inhibition of bovine thymus p56LCK-catalyzed phosphorylation of angiotensin 1 by SDS-PAGE
Parameters: species or system Bos taurus
Procedure, shortened: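 p56lck partially purified from bovine thymus (DEAE-cellulose, heparin-agarose, butyl-agarose chromatography). Substrate angiotensin I 1.2 mM with [γ-32P]ATP 50 μM. Reactions held 8% DMSO as inhibitor carrier; DMSO-only controls. Inhibitors tested at seven concentrations, 0.8 to 800 μg/ml. IC50 read graphically as half-maximal inhibition relative to DMSO controls.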

| IC50 | SMILES |
| --- | --- |
| 400 µg/mL (≈ 1270 µM) | COc1cc(-c2cc(=O)c3ccc(O)cc3o2)cc(OC)c1O |
| 20 µg/mL (≈ 60.9 µM) | COc1cc(-c2cc(=O)c3cc(O)ccc3o2)cc(OC)c1OC |
| 4 µg/mL (≈ 15.7 µM) | O=c1cc(-c2ccc(O)cc2)oc2cccc(O)c12 |
| 120 µg/mL (≈ 504 µM) | O=c1cc(-c2ccc(O)cc2)oc2ccccc12 |
| 80 µg/mL (≈ 281 µM) | COc1cc(O)c2c(=O)cc(-c3ccc(O)cc3)oc2c1 [GENKWANIN] |
| > 800 µg/mL | COc1ccc2c(=O)cc(-c3cc(OC)c(OC)c(OC)c3)oc2c1 |
| 80 µg/mL (≈ 315 µM) | O=c1cc(-c2ccccc2)oc2c(O)c(O)ccc12 [7,8-DIHYDROXYFLAVONE] |
| 7.7 µg/mL (≈ 25.8 µM) | COc1cc(-c2cc(=O)c3ccccc3o2)cc(OC)c1O |
| > 800 µg/mL | COc1ccc2oc(-c3cc(OC)c(OC)c(OC)c3)cc(=O)c2c1 |
| 656 µg/mL (≈ 1530 µM) | COc1cc(-c2cc(=O)c3ccc(O)cc3o2)cc(OC)c1O[Si](C)(C)C(C)(C)C |
| 136 µg/mL (≈ 395 µM) | COc1cc(-c2cc(=O)c3ccc(O)c(O)c3o2)cc(OC)c1OC |
| 80 µg/mL (≈ 296 µM) | O=c1c(O)c(-c2ccccc2)oc2cc(O)cc(O)c12 [GALANGIN] |
| 41 µg/mL (≈ 130 µM) | COc1cc(-c2cc(=O)c3cc(O)ccc3o2)cc(OC)c1O |
| 30 µg/mL (≈ 118 µM) | O=c1cc(-c2ccc(O)cc2)oc2ccc(O)cc12 |
| 10 µg/mL (≈ 39.3 µM) | O=c1cc(-c2cccc(O)c2)oc2cc(O)ccc12 |
| 44 µg/mL (≈ 119 µM) | CC(C)(C)[Si](C)(C)Oc1ccc(-c2cc(=O)c3cc(O)ccc3o2)cc1 |
| 48 µg/mL (≈ 178 µM) | O=c1cc(-c2cccc(O)c2)oc2c(O)c(O)ccc12 |

| IC50 | SMILES |
| --- | --- |
| 43 µg/mL (≈ 169 µM) | O=c1cc(-c2ccc(O)cc2)oc2cc(O)ccc12 |
| 40 µg/mL (≈ 90 µM) | COc1cc(-c2cc(=O)c3ccc(O)c(O)c3o2)cc(OC)c1O[Si](C)(C)C(C)(C)C |
| > 800 µg/mL | COc1cc(-c2cc(=O)c3ccc(OC(C)=O)cc3o2)cc(OC)c1O[Si](C)(C)C(C)(C)C |
| 4 µg/mL (≈ 14.8 µM) | O=c1cc(-c2ccc(O)cc2)oc2cc(O)cc(O)c12 [APIGENIN] |
| 80 µg/mL (≈ 315 µM) | O=c1cc(-c2cccc(O)c2)oc2cccc(O)c12 |
| 30 µg/mL (≈ 99.3 µM) | O=c1c(O)c(-c2cc(O)cc(O)c2)oc2cc(O)cc(O)c12 |
| 4 µg/mL (≈ 15.7 µM) | O=c1cc(-c2cccc(O)c2)oc2ccc(O)cc12 |
| > 800 µg/mL | O=c1cc(-c2ccc(OCc3ccccc3)cc2)oc2cccc(O)c12 |
| 160 µg/mL (≈ 373 µM) | COc1cc(-c2cc(=O)c3cc(O)ccc3o2)cc(OC)c1O[Si](C)(C)C(C)(C)C |
| 4 µg/mL (≈ 14 µM) | O=c1c(O)c(-c2ccc(O)c(O)c2)oc2cc(O)ccc12 [FISETIN] |
| 360 µg/mL (≈ 977 µM) | CC(C)(C)[Si](C)(C)Oc1ccc(-c2cc(=O)c3ccc(O)cc3o2)cc1 |
| 5 µg/mL (≈ 19.7 µM) | O=c1cc(-c2ccccc2)oc2cc(O)cc(O)c12 [CHRYSIN] |
| 80 µg/mL (≈ 336 µM) | O=c1cc(-c2ccccc2)oc2cc(O)ccc12 [7-HYDROXYFLAVONE] |
| > 800 µg/mL | COc1cc(-c2cc(=O)c3ccc(OC(C)=O)c(OC(C)=O)c3o2)cc(OC)c1O[Si](C)(C)C(C)(C)C |
| 664 µg/mL (≈ 1930 µM) | O=c1cc(-c2ccc(OCc3ccccc3)cc2)oc2cc(O)ccc12 |
| > 800 µg/mL | COc1cc(-c2cc(=O)c3ccc(OC(C)=O)cc3o2)cc(OC)c1O |
| > 800 µg/mL | COc1cc(-c2cc(=O)c3ccc(O)cc3o2)cc(OC)c1OC |

| SMILES | IC50 |
| --- | --- |
| O=c1cc(-c2ccc(O)c(O)c2)oc2cc(O)cc(O)c12 [LUTEOLIN] | 10 µg/mL (≈ 34.9 µM) |
| O=c1c(O)c(-c2ccc(O)c(O)c2)oc2cc(O)cc(O)c12 [QUERCETIN] | 4 µg/mL (≈ 13.2 µM) |
| COc1cc(-c2oc3cc(O)cc(O)c3c(=O)c2O)cc(OC)c1O [SYRINGETIN] | 24 µg/mL (≈ 69.3 µM) |
